Measured values: ChEMBL document CHEMBL1124308, “Renin inhibitors. Dipeptide analogues of angiotensinogen utilizing a structurally modified phenylalanine residue to impart proteolytic stability” (J Med Chem, 1988)

Key:
Pepsin A (Sus scrofa) = Pepsin A (Sus scrofa) (UniProt P00791); experiment: Inhibition of porcine pepsin enzyme at 1*10e-5; conditions: concentration not given here
[1] = (§1) Ratio of IC50 value for human plasma renin(pH 7.4) and purified human renin(pH 6.0)
Cathepsin D (Bos taurus) = molecular target: T1, Cathepsin D (Bos taurus) (UniProt P80209); experiment: Inhibition of bovine cathepsin D at 1*10e-5; conditions: concentration not given here
T1 sequence (whole entry): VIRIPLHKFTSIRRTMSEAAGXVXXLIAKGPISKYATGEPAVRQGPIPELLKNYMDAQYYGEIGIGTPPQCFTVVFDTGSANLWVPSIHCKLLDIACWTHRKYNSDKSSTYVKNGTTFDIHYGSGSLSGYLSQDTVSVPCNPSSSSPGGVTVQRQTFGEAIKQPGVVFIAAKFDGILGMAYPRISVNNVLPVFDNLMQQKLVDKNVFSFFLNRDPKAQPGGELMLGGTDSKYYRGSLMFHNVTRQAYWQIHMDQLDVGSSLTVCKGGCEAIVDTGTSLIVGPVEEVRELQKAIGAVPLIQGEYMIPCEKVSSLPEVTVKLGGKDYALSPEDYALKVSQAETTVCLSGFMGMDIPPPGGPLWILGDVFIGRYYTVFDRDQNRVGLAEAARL

chymotrypsin = experiment: The compound was tested […] for chymotrypsin susceptibility (degradation); format: ADME
Renin [2] = molecular target: T2, Renin (Homo sapiens, UniProt P00797); experiment: Inhibition of purified human renin (pH 6.0)
T2 sequence (P00797 whole entry): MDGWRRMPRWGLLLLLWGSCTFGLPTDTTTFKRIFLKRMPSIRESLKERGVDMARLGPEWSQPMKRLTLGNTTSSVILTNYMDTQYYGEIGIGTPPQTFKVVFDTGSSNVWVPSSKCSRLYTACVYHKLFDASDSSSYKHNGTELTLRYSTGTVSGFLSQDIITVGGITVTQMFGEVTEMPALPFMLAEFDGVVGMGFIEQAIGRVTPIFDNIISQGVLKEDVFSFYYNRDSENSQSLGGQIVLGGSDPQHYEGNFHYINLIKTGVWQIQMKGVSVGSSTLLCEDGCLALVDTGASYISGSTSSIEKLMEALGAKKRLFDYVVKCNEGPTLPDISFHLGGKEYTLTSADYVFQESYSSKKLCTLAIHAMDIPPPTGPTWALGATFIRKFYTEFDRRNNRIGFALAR

Renin [3] = molecular target: T2, Renin; experiment: Inhibition of human plasma renin (pH 7.4); format: cell-free
Procedure, shortened: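 Plasma renin assay at pH 7.4, adapted from an earlier method: 0.10 M HEPES buffer in place of maleate, incubation lengthened to 2.5 h, and angiotensin I measured by radioimmunoassay on the whole incubation sample. IC50 reported in nM.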

[4] = as §1; format: functional

Sequence of Pepsin A (Sus scrofa) (P00791 60-385 limits assumed): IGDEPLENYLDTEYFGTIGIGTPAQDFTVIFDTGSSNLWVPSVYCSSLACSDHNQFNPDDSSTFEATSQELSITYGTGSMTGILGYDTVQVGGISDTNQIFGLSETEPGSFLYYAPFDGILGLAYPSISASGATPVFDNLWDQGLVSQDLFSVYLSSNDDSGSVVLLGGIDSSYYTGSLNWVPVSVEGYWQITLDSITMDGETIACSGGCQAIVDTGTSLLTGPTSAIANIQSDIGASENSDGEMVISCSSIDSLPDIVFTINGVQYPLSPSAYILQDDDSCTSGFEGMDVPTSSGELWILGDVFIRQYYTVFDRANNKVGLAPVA

`CC(C)C[C@H](O)[C@H](O)[C@H](CC1CCCCC1)NC(=O)[C@H](Cc1c[nH]cn1)NC(=O)[C@H](Cc1ccccc1)NC(=O)N1CCOCC1` showed an inhibition (Pepsin A (Sus scrofa)) of 0%, a Ratio [1] of 2.5 and an inhibition (Cathepsin D (Bos taurus)) of 0%.
Compound `CC(C)C[C@H](O)[C@H](O)[C@H](CC1CCCCC1)NC(=O)[C@H](Cc1cnc[nH]1)NC(=O)[C@H](Cc1ccccc1)NC(=O)N1CCOCC1` has a half-life (chymotrypsin) of 2.2 min, an IC50 (Renin [2]) of 0.35 nM and an IC50 (Renin [3]) of 0.89 nM.
Work on `CC(C)C[C@H](O)[C@H](O)[C@H](CC1CCCCC1)NC(=O)[C@H](Cc1cnc[nH]1)NC(=O)[C@H](Cc1ccccc1)NC(=O)N(C)CCO` yielded a half-life (chymotrypsin) of 34.3 min, an IC50 (Renin [2]) of 0.55 nM and an IC50 (Renin [3]) of 0.98 nM.
`CC(C)C[C@H](O)[C@H](O)[C@H](CC1CCCCC1)NC(=O)[C@H](Cc1c[nH]cn1)NC(=O)/C(=C/c1ccccc1)CC(=O)N1CCOCC1` gave a half-life (chymotrypsin) of 1260 min, an inhibition (Pepsin A (Sus scrofa)) of 8% and an IC50 (Renin [2]) of 0.79 nM. It also gave a Ratio [4] of 2.7, an inhibition (Cathepsin D (Bos taurus)) of 0% and an IC50 (Renin [3]) of 2.1 nM.
Compound `CC(C)C[C@H](O)[C@H](O)[C@H](CC1CCCCC1)NC(=O)[C@H](Cc1c[nH]cn1)NC(=O)[C@H](Cc1ccccc1)NC(=O)N1CCC(O)CC1` has a half-life (chymotrypsin) of 3.3 min, an inhibition (Pepsin A (Sus scrofa)) of 4% and an IC50 (Renin [2]) of 0.42 nM. For the same compound, the Ratio [4] was 1.6, the inhibition (Cathepsin D (Bos taurus)) was 2% and the IC50 (Renin [3]) was 0.68 nM.
In the case of `CC(C)C[C@H](O)[C@H](O)[C@H](CC1CCCCC1)NC(=O)[C@H](Cc1c[nH]cn1)N(C)C(=O)[C@H](Cc1ccccc1)NC(=O)N1CCOCC1`, the inhibition (Pepsin A (Sus scrofa)) is reported as 0%, the IC50 (Renin [2]) is reported as 0.94 nM and the Ratio [4] is reported as 2.7. It also gave an inhibition (Cathepsin D (Bos taurus)) of 0% and an IC50 (Renin [3]) of 2.5 nM.
For `COc1ccc(C[C@H](NC(=O)N2CCOCC2)C(=O)N[C@@H](Cc2c[nH]cn2)C(=O)N[C@@H](CC2CCCCC2)[C@@H](O)[C@@H](O)CC(C)C)cc1`, the inhibition (Pepsin A (Sus scrofa)) was 4%, the Ratio [4] was 3.2 and the inhibition (Cathepsin D (Bos taurus)) was 3%.
With `COc1ccc(C[C@H](NC(=O)N2CCOCC2)C(=O)N[C@@H](Cc2cnc[nH]2)C(=O)N[C@@H](CC2CCCCC2)[C@@H](O)[C@@H](O)CC(C)C)cc1` the half-life (chymotrypsin) was 727 min, the IC50 (Renin [2]) was 0.76 nM and the IC50 (Renin [3]) was 2.4 nM.
Work on `CC(C)C[C@H](O)[C@H](O)[C@H](CC1CCCCC1)NC(=O)[C@H](Cc1c[nH]cn1)NC(=O)[C@@H](NC(=O)N1CCOCC1)C(C)(C)c1ccccc1` yielded an inhibition (Pepsin A (Sus scrofa)) of 3%, a Ratio [4] of 25 and an inhibition (Cathepsin D (Bos taurus)) of 3%.
Compound `CC(C)C[C@H](O)[C@H](O)[C@H](CC1CCCCC1)NC(=O)[C@H](Cc1c[nH]cn1)NC(=O)[C@H](Cc1ccccc1)NC(=O)N1CCNCC1` has a half-life (chymotrypsin) of 6.9 min, an inhibition (Pepsin A (Sus scrofa)) of 0% and a Ratio [4] of 6.9. It also gave an inhibition (Cathepsin D (Bos taurus)) of 0% and an IC50 (Renin [3]) of 4.5 nM.
Compound `CC(C)C[C@H](O)[C@H](O)[C@H](CC1CCCCC1)NC(=O)[C@H](Cc1c[nH]cn1)NC(=O)[C@H](CCc1ccccc1)NC(=O)N1CCOCC1` has a half-life (chymotrypsin) of 9.6 min, an inhibition (Pepsin A (Sus scrofa)) of 6% and an IC50 (Renin [2]) of 0.3 nM. The Ratio [4] was 6.7, the inhibition (Cathepsin D (Bos taurus)) was 0% and the IC50 (Renin [3]) was 2 nM.
In the case of `CC(C)C[C@H](O)[C@H](O)[C@H](CC1CCCCC1)NC(=O)[C@H](Cc1c[nH]cn1)NC(=O)[C@H](Cc1ccccc1)NC(=O)N(C)CCO`, the inhibition (Pepsin A (Sus scrofa)) is reported as 3%, the Ratio [4] is reported as 1.8 and the inhibition (Cathepsin D (Bos taurus)) is reported as 0%.
With `CC(C)C[C@H](O)[C@H](O)[C@H](CC1CCCCC1)NC(=O)[C@H](Cc1c[nH]cn1)NC(=O)[C@H](Cc1ccccc1)NC(=O)N(C)C` the half-life (chymotrypsin) was 17.5 min, the inhibition (Pepsin A (Sus scrofa)) was 11% and the IC50 (Renin [2]) was 0.5 nM. It also gave a Ratio [4] of 6.6, an inhibition (Cathepsin D (Bos taurus)) of 3% and an IC50 (Renin [3]) of 3.3 nM.
With `CC(C)C[C@H](O)[C@H](O)[C@H](CC1CCCCC1)NC(=O)[C@H](Cc1c[nH]cn1)NC(=O)/C(=C/c1ccccc1)NC(=O)N1CCOCC1` the inhibition (Pepsin A (Sus scrofa)) was 0%, the IC50 (Renin [2]) was 0.58 nM and the Ratio [4] was 9.1. For the same compound, the inhibition (Cathepsin D (Bos taurus)) was 0% and the IC50 (Renin [3]) was 5.3 nM.
In the case of `CC(C)C[C@H](O)[C@H](O)[C@H](CC1CCCCC1)NC(=O)[C@H](Cc1c[nH]cn1)NC(=O)[C@H](Cc1ccccc1)OC(=O)N1CCOCC1`, the half-life (chymotrypsin) is reported as 233 min, the inhibition (Pepsin A (Sus scrofa)) is reported as 0% and the IC50 (Renin [2]) is reported as 0.82 nM. The Ratio [4] was 3.7, the inhibition (Cathepsin D (Bos taurus)) was 0% and the IC50 (Renin [3]) was 3 nM.
With `CC(C)C[C@H](O)[C@H](O)[C@H](CC1CCCCC1)NC(=O)[C@H](Cc1c[nH]cn1)NC(=O)[C@@H](CC(=O)N1CCOCC1)Cc1ccccc1` the half-life (chymotrypsin) was 227 min, the inhibition (Pepsin A (Sus scrofa)) was 0% and the IC50 (Renin [2]) was 0.29 nM. For the same compound, the Ratio [1] was 4.5, the inhibition (Cathepsin D (Bos taurus)) was 0% and the IC50 (Renin [3]) was 1.3 nM.
Work on `CC(C)C[C@H](O)[C@H](O)[C@H](CC1CCCCC1)NC(=O)[C@H](Cc1c[nH]cn1)NC(=O)[C@@H](Cc1ccccc1)NC(=O)N1CCOCC1` yielded an inhibition (Pepsin A (Sus scrofa)) of 2%, an IC50 (Renin [2]) of 14 nM and a Ratio [4] of 10. For the same compound, the inhibition (Cathepsin D (Bos taurus)) was 1% and the IC50 (Renin [3]) was 140 nM.
Work on `CC(C)C[C@H](O)[C@H](O)[C@H](CC1CCCCC1)NC(=O)[C@H](Cc1cnc[nH]1)NC(=O)[C@@H](NC(=O)N1CCOCC1)C(C)(C)c1ccccc1` yielded an IC50 (Renin [2]) of 2.6 nM and an IC50 (Renin [3]) of 65 nM.
